Assay outcomes: PubChem BioAssay, several laboratories
TDP2 inh: human TDP2 enzyme inhibitors, primary screen, biochemical, epi absorbance, recombinant enzyme; T5PNP hydrolysis, p-nitrophenol absorbance 415 nm; inhibition, % at 12.8 µM; 370,000 tested, 0.34% active; AID 720702, 2013;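 active = inhibition above the mean of all tested compounds plus 3 SD, set per campaign, cut at about 25% in these data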;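 note: 0% = DMSO with enzyme and 100% = buffer with substrate but no TDP2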
Target sequence (O95551 whole entry, looked up): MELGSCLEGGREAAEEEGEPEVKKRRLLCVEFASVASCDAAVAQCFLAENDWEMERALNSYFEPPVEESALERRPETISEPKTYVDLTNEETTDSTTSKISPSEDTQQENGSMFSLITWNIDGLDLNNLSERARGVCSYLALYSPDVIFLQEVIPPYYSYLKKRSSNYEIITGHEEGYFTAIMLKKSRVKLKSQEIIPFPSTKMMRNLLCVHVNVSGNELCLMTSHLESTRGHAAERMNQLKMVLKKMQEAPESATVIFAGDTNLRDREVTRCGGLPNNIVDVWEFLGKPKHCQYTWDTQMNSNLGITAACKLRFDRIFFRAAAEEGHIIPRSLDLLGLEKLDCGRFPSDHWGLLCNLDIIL
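Evaluation: % inhibition relative to enzyme-containing and enzyme-free wells. Material: recombinant human TDP2. Benchmarks: enzyme-free and DMSO wells. Timing: enzyme reaction with compound for 2 h at 37 °C. Compound dosing: 12.8 µM only. Measured by: p-Nitrophenol epi absorbance. Reagent: T5PNP substrate at 5 mM, a TopII-DNA adduct mimic. Replication: single well per compound.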
UCH37 DUB inh: inhibitors of human UCH37 deubiquitinase, primary screen, biochemical, Ub-AMC cleavage, fluorescence. Ubiquitin carboxyl-terminal hydrolase isozyme L5 (Homo sapiens), Q9Y5K5. purified proteasome/UCH37. inhibition, % (test concentration not listed). 330,000 tested, 0.33% active;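 active = mean inhibition over replicate wells above about 20%, limit read from the data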;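 note: 0% = compound-free wells with enzyme and 100% = wells lacking proteasome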
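Material: Human UCH37 enzyme supplied as purified proteasome complex | Schedule: 30 min preincubation with enzyme, 25 min cleavage at room temperature | Detection: AMC fluorescence 355/460 nm | Measure: % inhibition of Ub-AMC cleavage fluorescence | Controls: Wells without proteasome as full block, compound-free enzyme plus substrate as uninhibited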
GSTO1 counter: inhibitors of recombinant GSTO1, primary screen, counter-screen for RBBP9 inhibitor project, biochemical, fluorescence polarization; inhibition, % at 5.96 µM; activity-based probe fluorescence polarization; Glutathione S-transferase omega-1 (Homo sapiens), P78417; 300,000 tested, 1.1% active; AID 1974, 2009;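 active = inhibition above the campaign mean inhibition plus 3 SD, cut at about 35% in these data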;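 note: 0% = GSTO1-1 with DMSO and 100% = wells lacking GSTO1-1 enzyme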
Target sequence (P78417 whole entry, looked up): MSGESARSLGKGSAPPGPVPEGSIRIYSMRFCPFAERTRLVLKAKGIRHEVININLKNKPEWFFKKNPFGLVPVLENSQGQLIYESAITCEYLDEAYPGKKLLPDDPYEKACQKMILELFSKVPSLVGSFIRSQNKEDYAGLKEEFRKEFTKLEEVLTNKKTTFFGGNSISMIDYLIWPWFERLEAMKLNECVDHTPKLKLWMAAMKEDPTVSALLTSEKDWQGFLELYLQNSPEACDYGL
PAD4 FP inh: human PAD4 inhibitors, primary screen, biochemical, fluorescence polarization, 1536-well format. AID 485272, 2010. recombinant PAD4, RCA probe fluorescence polarization. Protein-arginine deiminase type-4 (Homo sapiens), Q9UM07. 330,000 tested, 0.41% active. inhibition, % at 6.36 µM;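 active = percent inhibition above a cutoff equal to the mean of all tested compounds plus 3 SD, cut at about 15% in these data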;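 note: 0% = PAD4 with RCA probe and DMSO and 100% = probe without PAD4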
CTSL1 counter: Fasciola hepatica cathepsin L1 inhibitors, primary screen, counter-screen for PFM18AAP inhibitor project, biochemical, QFRET, fluorogenic peptide substrate; recombinant F. hepatica cathepsin L1, Z-Leu-Arg-MCA fluorescence; inhibition, % at 5.96 µM; 300,000 tested, 0.49% active; AID 1906, 2009;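 active = inhibition above the mean of all tested compounds plus 3 SD, set per screening campaign, cut at about 17% in these data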;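 note: 0% = plate median of test compound wells and 100% = 1 µM Z-Phe-Ala-diazomethylketone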
HKDC1 inhibitor: HKDC1 hexokinase inhibitors, primary screen, biochemical, fluorescence, uHTS; inhibition, % at 20 µM; Q2TB90; recombinant HKDC1, G6PDH/diaphorase resazurin coupled fluorescence; 340,000 tested, 0.16% active; AID 493160, 2011;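 active = inhibition above about 35% when tested at 20 µM, limit read from the data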;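 note: plate controls were DMSO wells with enzyme for no effect and DMSO wells lacking enzyme for full effect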
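Test system: HK5 enzyme. Quantity: 5 µg/mL HK5 final. Reagent: glucose and ATP substrates. Schedule: 90 min reaction incubation at room temperature, dark. Technique: resazurin-to-resorufin fluorescence via G6PDH and diaphorase coupling, 525/613 nm. Control set: DMSO wells with and without enzyme mix.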
GSTO1 inh conf: GSTO1 inhibitor hit confirmation, counter-screen for RBBP9 inhibitor project, biochemical, fluorescence polarization, triplicate. shares compounds with GSTO1 counter. recombinant GSTO1, probe fluorescence polarization. inhibition, % at 5.96 µM. 2,400 tested, 54% active;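 active = inhibition above the primary screen's cutoff, its mean inhibition plus 3 SD, cut at about 35% in these data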;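 note: loss of polarization as inhibitors block binding of rhodamine sulfonate ester activity probe; 0% = GSTO1 with DMSO and 100% = wells lacking GSTO1 enzyme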
GSTO1 ABPP inh: inhibitors of purified human GSTO1, late-stage follow-up, biochemical, gel ABPP, SE-Rh probe, percent inhibition. shares compounds with GSTO1 counter. 130 tested, 30% active. inhibition, % at 1 µM. recombinant GSTO1, gel ABPP SE-Rh probe fluorescence;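 active = inhibition of the enzyme GSTO1 above about 75%, limit read from the data; inactive = inhibition below that limit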
* = called active by the depositor. Hits are enriched below; roughly 1.6% of the tested compounds scored in any of these assays.

`N#Cc1c(SCC(=O)Nc2nncs2)sc2c(O)cc(=O)[nH]c12` gave TDP2 inh 21, GSTO1 counter 51*, PAD4 FP inh -14, CTSL1 counter 3, HKDC1 inhibitor 8 and GSTO1 inh conf 63*.
For CC(=N/N=C1/NC(=O)CC(C(=O)O)S1)c1ccc(F)cc1 (centres undefined) the results were UCH37 DUB inh 2.
`O=C(NN=Cc1ccc[nH]1)c1c[nH]c2ccccc12` gave UCH37 DUB inh 6.
`COc1ccc(N(Cc2cc(=O)[nH]c3ccccc23)C(=O)CCl)cc1` gave TDP2 inh 10, GSTO1 counter 79*, PAD4 FP inh 6, CTSL1 counter 4, HKDC1 inhibitor 29, GSTO1 inh conf 95* and GSTO1 ABPP inh 44.
`COc1ccc(NC(=O)CC(C)=NNC(=O)COc2ccc(OC)cc2)cc1` gave UCH37 DUB inh 0.
Screening CNc1ccc(Br)cc(C(=O)/C=C/c2ccc3c(c2)OCO3)c1=O returned TDP2 inh 0, UCH37 DUB inh 3, GSTO1 counter 55*, PAD4 FP inh -3, CTSL1 counter 2, HKDC1 inhibitor 28 and GSTO1 inh conf 16.
For C[n+]1cccc(C=NNC(=O)CC23CC4CC(CC(C4)C2)C3)c1 the results were UCH37 DUB inh 3.
Screening CN(C)c1ccc(N2CN=C3SCC(=O)N3C2)cc1 returned TDP2 inh 12, UCH37 DUB inh 2, GSTO1 counter 72*, PAD4 FP inh 12, CTSL1 counter -4, HKDC1 inhibitor 7 and GSTO1 inh conf 4.
`CCNc1ccc(Br)cc(C(=O)/C=C/c2ccc(Cl)cc2Cl)c1=O` gave TDP2 inh -1, UCH37 DUB inh 8, GSTO1 counter 43*, PAD4 FP inh -3, CTSL1 counter 4, HKDC1 inhibitor 26 and GSTO1 inh conf 7.
Screening C=CCn1c(NC(=O)c2ccc(Br)o2)c(S(=O)(=O)c2ccccc2)c2nc3ccccc3nc21 returned TDP2 inh 23, UCH37 DUB inh -190, GSTO1 counter 65*, PAD4 FP inh 20*, CTSL1 counter 10, HKDC1 inhibitor 0 and GSTO1 inh conf 7.
For COc1ccc(C=NNS(=O)(=O)c2ccccc2)cc1OC(=O)c1ccc(C)cc1 the results were UCH37 DUB inh 2.
Screening CCNC(=S)NN=Cc1c(Cl)cccc1Cl returned UCH37 DUB inh 5.
For C=CCNC(=O)COc1ccc(Br)cc1Cl the results were TDP2 inh 2, UCH37 DUB inh 3, GSTO1 counter 66*, PAD4 FP inh -1, CTSL1 counter -1, HKDC1 inhibitor 0 and GSTO1 inh conf 5.
For COC(=O)c1cc(OC)nc(OC)c1 the results were TDP2 inh 3, UCH37 DUB inh -40, GSTO1 counter 1, PAD4 FP inh 3, CTSL1 counter -1 and HKDC1 inhibitor -5.
O=C(NN=Cc1ccc(N2CCOCC2)cc1)c1ccc(O)cc1 was read as UCH37 DUB inh -19.
For CC(=NNS(=O)(=O)c1ccc(C)c([N+](=O)[O-])c1)c1cc2ccccc2o1 the results were UCH37 DUB inh 7.
COc1ccc(-c2cc(=Nc3nc(-c4ccccc4)c(C)s3)c3ccccc3o2)cc1O was read as UCH37 DUB inh 3.
Screening O=[N+]([O-])c1ccc(/C=N/n2cnc3ccccc32)s1 returned TDP2 inh -19, GSTO1 counter 55*, PAD4 FP inh -23, CTSL1 counter 16, HKDC1 inhibitor 6 and GSTO1 inh conf 31.
Screening O=C(CCl)N(c1ccccc1)C1CCS(=O)(=O)C1 (centres undefined) returned TDP2 inh -5, UCH37 DUB inh 5, GSTO1 counter 79*, PAD4 FP inh 0, CTSL1 counter -1, HKDC1 inhibitor -5, GSTO1 inh conf 85* and GSTO1 ABPP inh 46.
For CCNC(=S)NNC(=O)c1ccccn1 the results were TDP2 inh -9, UCH37 DUB inh 3, GSTO1 counter 2, PAD4 FP inh 2, CTSL1 counter 4 and HKDC1 inhibitor -25.
Screening CCOc1ccc(CN(C)C(=O)CCl)cc1 returned TDP2 inh 20, UCH37 DUB inh 0, GSTO1 counter 81*, PAD4 FP inh -5, CTSL1 counter 14, HKDC1 inhibitor 1, GSTO1 inh conf 98* and GSTO1 ABPP inh 71.
For Cc1nc(SCc2ccc(O)c([N+](=O)[O-])c2)n[nH]1 the results were TDP2 inh -12, GSTO1 counter 5, PAD4 FP inh -6, CTSL1 counter -1 and HKDC1 inhibitor -3.
For C=CCSC1=N/C(=C\C=C\c2ccco2)C(=O)S1 the results were TDP2 inh 7, GSTO1 counter 45*, PAD4 FP inh -1, CTSL1 counter -1, HKDC1 inhibitor 6 and GSTO1 inh conf 19.
Screening CCc1ccccc1OCC(=O)Nc1cccc(S(=O)(=O)NCc2ccco2)c1 returned TDP2 inh -5, UCH37 DUB inh 1, PAD4 FP inh -8 and HKDC1 inhibitor -1.
`NS(=O)(=O)c1ccc2c(c1)C(=NO)c1cc(S(N)(=O)=O)ccc1-2` gave TDP2 inh 9, UCH37 DUB inh -10, GSTO1 counter 4, PAD4 FP inh 0, CTSL1 counter -3 and HKDC1 inhibitor 7.
`Cc1c(C(=O)c2no[n+]([O-])c2C(=O)c2cnn(C)c2C)cnn1C` gave TDP2 inh 0, UCH37 DUB inh 2, GSTO1 counter 40*, PAD4 FP inh 6, CTSL1 counter 15, HKDC1 inhibitor -5 and GSTO1 inh conf 25.
O=C1CN(C(=O)NCC(=O)N[C@@H](Cc2ccccc2)C(=O)O)c2ccccc2N1 was read as TDP2 inh -3, UCH37 DUB inh -1, GSTO1 counter 5, PAD4 FP inh -3, CTSL1 counter -2 and HKDC1 inhibitor -1.
